The values that follow come from ChEMBL document CHEMBL1154076, “New furanoflavanoids, intestinal alpha-glucosidase inhibitory and free-radical (DPPH) scavenging, activity from antihyperglycemic root extract of Derris indica (Lam.)” (Bioorg Med Chem, 2009).

The subject of assay [1] is Radical scavenging activity. Briefly: Antioxidant activity assessed as DPPH radical scavenging activity. The format is functional. The method, boiled down:
(§1)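 DPPH (0.5 mM solution in absolute ethanol) is mixed with test sample (1 mg/mL DMSO stock) in 0.1 M Tris-HCl, pH 7.4. The mixture is shaken, kept in the dark for 30 min, and read at 517 nm. Scavenging % = (1 − B/A) × 100 versus a no-sample control. SC50 comes from logarithmic regression over at least five dilutions. n = 3.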

Assay [2] deals with Radical scavenging activity. The experiment in a line: Antioxidant activity against DPPH radical assessed as concentration required for 50% scavenging activity. It counts as functional. The method, boiled down:
as §1

A short description of assay [3]: Inhibition of rat alpha-glucosidase assessed as p-nitrophenol release at 50 ug/ml. The method, boiled down: (§2)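 Crude enzyme is the sonicated supernatant of rat intestinal acetone powder in normal saline (100:1 w/v). Sample (5 mg/mL DMSO stock) in 100 mM phosphate buffer, pH 6.8, is preincubated 5 min with enzyme. p-Nitrophenyl-α-D-glucopyranoside (5 mM solution) is added, and p-nitrophenol is read at 405 nm after 5 min. Blanks omit substrate; the control is DMSO. Inhibition % = (1 − B/A) × 100. IC50 is taken by log regression over ≥5 dilutions. n = 3.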

The species named for another assay is Rattus norvegicus. The experiment in a line: Inhibition of rat alpha-glucosidase assessed as p-nitrophenol release. In outline: as §2

Activity calls are given as the source filed them. The rule behind the calls is not given here.

For `O=c1cc(-c2ccc(O)c(O)c2)oc2c1ccc1occc12`, in assay [1], the Scavenging was found to be 55.1%. The results for the Activity (in assay [2]; in the assay listed under Rattus norvegicus) were 84.6 µM and 335 µM, respectively. The Inhibition in assay [3] stood at 25.6%.

Turning to `COc1c(-c2ccc3c(c2)OCO3)oc2c(ccc3occc32)c1=O` [PONGAPIN], in assay [1], the SC50 result is “inactive”. Further, in assay [3], the Inhibition is 21.4%.

On to `COc1c(C(=O)/C=C(\O)c2ccccc2)ccc2occc12` [PONGAMOL], for which the Scavenging in assay [1] is 11.2%. The Inhibition in assay [3] was 58.2%. Further, the Activity in the assay filed under Rattus norvegicus came to 104 µM.

As to `COc1c(-c2ccccc2)oc2c(ccc3occc32)c1=O` [KARANJIN], the SC50 entry in assay [1] was “inactive”. In addition, the Inhibition in assay [3] worked out at 26.3%.

For the molecule `COc1ccc(-c2cc(=O)c3c(O)cc(OC)cc3o2)cc1` [APIGENIN DIMETHYLETHER], the SC50 result in assay [1] was “inactive”. Further, the Inhibition in assay [3] came to 4.4%.

In the case of `O=c1c(O)c(-c2ccc(O)c(O)c2)oc2c1ccc1occc12`, the Scavenging in assay [1] was 64.9%. Also, the Activity in assay [2] came to 21 µM. Further, the Inhibition in assay [3] came to 37.9%.

For `O=c1cc(-c2ccc3c(c2)OCO3)oc2c1ccc1occc12` [PONGAGLABRONE], in assay [1], the SC50 entry is “inactive”. Further, the Inhibition in assay [3] turned out to be 8.6%.

As for `COc1cc(O)c2c(=O)cc(-c3ccccc3)oc2c1` [TECHTOCHRYSIN], the SC50 result in assay [1] was “inactive”. Further, the Inhibition in assay [3] is given as 28.7%.

For `COc1c(-c2ccc3c(c2)OCO3)oc2c3c(ccc2c1=O)OC(C)(C)C=C3` [PONGACHROMENE], in assay [1], the SC50 result was “inactive”. Besides, the Inhibition in assay [3] worked out at 22.8%.

As to `COc1c2ccoc2cc2oc(-c3ccccc3)cc(=O)c12` [PINNATIN], in assay [1], the SC50 result is “inactive”. Besides, the Inhibition in assay [3] turned out to be 36.5%.

With `COc1c(C(=O)/C=C(\O)c2ccc3c(c2)OCO3)ccc2occc12` [OVALITENONE], the SC50 entry in assay [1] was “inactive”. The Inhibition in assay [3] is given as 29.7%.

Turning to `COc1ccc2c(=O)c(OC)c(-c3ccc(OC)c(OC)c3)oc2c1` [FISETIN TETRAMETHYL ETHER], the SC50 result in assay [1] was “inactive”. The Inhibition in assay [3] worked out at 19.7%.

With `O=C(O)c1ccc2c(c1)OCO2` [PIPERONYLIC ACID], the Scavenging in assay [1] amounted to 2.4%. Further, the Inhibition in assay [3] came out at 18.4%.

Take `COc1c(-c2ccc3c(c2)OCO3)oc2cc(O)ccc2c1=O`: the Scavenging in assay [1] is 68.3%. In assay [2], the Activity came out at 39 µM. Besides, the Inhibition in assay [3] is 36%.
